Source: article PMC3171605 (Bioorganic & medicinal chemistry letters, 2011)
pKi: −log10 of the molar value.

Key:
CB1 [1] = molecular target: T1, CB1 (Homo sapiens, UniProt P21554); type: cell-based
CB1 [2] = molecular target: T1, CB1; assay: Radioligand displacement of [3H]1; type: binding
MDCK-mdr1 cells = assay: MDCK-mdr1 transport assay; type: in vitro ADME, Canine; details: 3.16 µM apical, 1 hr at 37°C
Method in brief: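 MDCK-mdr1 cells grown on permeable filter inserts for 4 days to confluence. Test compound applied apically at 3.16 µM, incubated 1 hr at 37°C, alongside two reference CB1 antagonists as controls. Apical and basolateral samples dried under nitrogen and quantified by LC-MS/MS (MRM) using a 0.1% formic acid water/methanol gradient at 0.5 mL/min. Read-out is the percentage transported across the monolayer.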

T1 sequence (P21554 whole entry, species assumed): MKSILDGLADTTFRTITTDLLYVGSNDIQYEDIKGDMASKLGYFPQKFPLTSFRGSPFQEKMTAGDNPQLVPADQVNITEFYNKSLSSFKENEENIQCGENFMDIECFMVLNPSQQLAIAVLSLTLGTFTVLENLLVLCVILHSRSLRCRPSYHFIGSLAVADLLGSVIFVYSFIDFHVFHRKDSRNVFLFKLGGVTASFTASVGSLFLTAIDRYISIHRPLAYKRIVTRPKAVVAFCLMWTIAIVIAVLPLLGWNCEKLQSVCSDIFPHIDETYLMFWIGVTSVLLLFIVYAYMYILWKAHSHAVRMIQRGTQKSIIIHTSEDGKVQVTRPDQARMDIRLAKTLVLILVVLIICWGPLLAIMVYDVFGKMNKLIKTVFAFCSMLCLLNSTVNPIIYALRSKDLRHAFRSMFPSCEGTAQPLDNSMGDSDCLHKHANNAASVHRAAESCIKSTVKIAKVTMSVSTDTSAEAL

| Kb (CB1 [1]) [µM] | SMILES | further results |
| --- | --- | --- |
| 0.117 | Cc1c(C(=O)Nc2ccncc2)nn(-c2ccc(Cl)cc2Cl)c1-c1ccc(Cl)cc1 [Compound 5] |  |
| 1.39 | Cc1c(C(=O)Nc2cc[n+]([O-])cc2)nn(-c2ccc(Cl)cc2Cl)c1-c1ccc(Cl)cc1 [Compound 7] |  |
| 0.384 | Cc1ccc(NC(=O)c2nn(-c3ccc(Cl)cc3Cl)c(-c3ccc(Cl)cc3)c2C)cn1 [Compound 8] |  |
| 1.2 | Cc1c(C(=O)Nc2ccc(C)[n+]([O-])c2)nn(-c2ccc(Cl)cc2Cl)c1-c1ccc(Cl)cc1 [Compound 10] |  |
| 0.98 | Cc1ccc(NC(=O)c2nn(-c3ccc(Cl)cc3Cl)c(-c3ccc(Cl)cc3)c2C)nc1 [Compound 11] |  |
| 9.43 | Cc1c(C(=O)N[C@H]2CC[C@H](NS(N)(=O)=O)CC2)nn(-c2ccc(Cl)cc2Cl)c1-c1ccc(Cl)cc1 [Compound 18] |  |
| 3.76 | Cc1c(C(=O)NCC2CCC(CN)CC2)nn(-c2ccc(Cl)cc2Cl)c1-c1ccc(Cl)cc1 (stereo not shown) [Compound 19] |  |

Further lines, the molecule ahead of its results:

| SMILES | Kb (CB1 [1]) [µM] | further results |
| --- | --- | --- |
| Cc1c(C(=O)Nc2cc[n+](C)cc2)nn(-c2ccc(Cl)cc2Cl)c1-c1ccc(Cl)cc1 [Compound 6] | > 10 |  |
| Cc1c(C(=O)Nc2ccc(C)[n+](C)c2)nn(-c2ccc(Cl)cc2Cl)c1-c1ccc(Cl)cc1 [Compound 9] | 8.41 |  |
| Cc1ccc(NC(=O)c2nn(-c3ccc(Cl)cc3Cl)c(-c3ccc(Cl)cc3)c2C)[n+](C)c1 [Compound 12] | 8.59 |  |
| Cc1ccc(NC(=O)c2nn(-c3ccc(Cl)cc3Cl)c(-c3ccc(Cl)cc3)c2C)[n+]([O-])c1 [Compound 13] | 4.58 |  |
| Cc1c(C(=O)NCC2CCC(CNS(C)(=O)=O)CC2)nn(-c2ccc(Cl)cc2Cl)c1-c1ccc(Cl)cc1 (stereo not shown) [Compound 20] |  | pKi (CB1 [2]): ~8.00 |
| Cc1c(C(=O)NC[C@H]2CC[C@@H](CNS(C)(=O)=O)CC2)nn(-c2ccc(Cl)cc2Cl)c1-c1ccc(Cl)cc1 [Compound 22] |  | transport from apical to basal side of the membrane (MDCK-mdr1 cells): less than 1% |
| Cc1c(C(=O)NC[C@H]2CC[C@@H](CNS(N)(=O)=O)CC2)nn(-c2ccc(Cl)cc2Cl)c1-c1ccc(Cl)cc1 [Compound 23] |  | transport from apical to basal side of the membrane (MDCK-mdr1 cells): less than 1% |
| CCNC1(C(N)=O)CCN(c2ncnc3c2nc(-c2ccccc2Cl)n3-c2ccc(Cl)cc2)CC1 [otenabant, reference compound] |  | transport from apical to basal side of the membrane (MDCK-mdr1 cells): ~ 90% |
| Cc1c(C(=O)NN2CCCCC2)nn(-c2ccc(Cl)cc2Cl)c1-c1ccc(Cl)cc1 [rimonabant, reference compound] |  | transport from apical to basal side of the membrane (MDCK-mdr1 cells): ~ 15% |
